Values after ≈ are worked out from the molar mass of the structure shown. Active and inactive are the calls of the source. No cut-off for these calls is given here. Starred links: 1 amine or outer side, 2 acyl side, 3 side chain; linkers in the order of their positions; H or OH if unused. Non-standard residues stand in square brackets, D forms with d. Residues, ends and D or L forms follow the SMILES beside them. ξ: configuration not given here. X5 = CCCCCCCCCCCCCCCCCCN([C@@H](CCCNC(=N)N)C(=O)[*:2])[*:1]; ξDap = NCC(N)C(=O)O
Columns and labels:
Acinetobacter baumannii = assay: Antibacterial activity against Acinetobacter baumannii incubated for 20 to 24 hrs by broth microdilution method; format: functional; details: time 20-24 hrs
Summary of the method: (§1)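 Broth microdilution: colonies suspended directly to 1.5×10^8 CFU/mL (0.5 McFarland), then diluted in Mueller–Hinton broth to ~10^5 CFU/mL final. PA stock 1 mg/mL in water, pH 7, serially diluted in MHB. Plates incubated 20–24 h at 37 °C. MIC = lowest concentration inhibiting growth, read as OD600 with optional 1% TTC staining. Triplicate.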

Escherichia coli [1] = assay: Antibacterial activity against Escherichia coli K12 incubated for 20 to 24 hrs by broth microdilution method; format: functional; details: time 20-24 hrs; summary of the method: as §1
Staphylococcus aureus [2] = assay: Antibacterial activity against methicillin resistant Staphylococcus aureus JE2 measured over 21 days by broth microdilution method; format: functional, organism-based; details: time 21.0 day
[3] = Self assembly property of the compound assessed as formation of micelles at 1 mg/ml incubated overnight by transmission electron microscopy; format: physicochemical
Summary of the method: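 Samples were dissolved at 2 mM in water, pH 7, and left at room temperature overnight. Applied to copper grids for 5 min, blotted, and negatively stained with NanoVan for 30 s. Imaged by TEM at 120 kV.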

Staphylococcus aureus [4] = assay: Antibacterial activity against methicillin-resistant Staphylococcus aureus 13C incubated for 20 to 24 hrs by broth microdilution method; format: functional; details: time 20-24 hrs
Summary of the method: (§2)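 Broth microdilution in MHB: direct colony suspension at 0.5 McFarland diluted to ~10^5 CFU/mL final; peptide stock 1 mg/mL in water at pH 7, serially diluted. Incubated 20-24 h at 37 °C; MIC taken as the lowest concentration inhibiting growth (OD 600 nm, 1% TTC stain); triplicate; vancomycin and gentamicin as positive controls.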

[5] = Retention time of the compound by RP-HPLC analysis; format: physicochemical
Summary of the method: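 Reverse-phase HPLC, linear gradient 0–100% acetonitrile in water with 0.1% TFA over 20 min; retention time recorded.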

Escherichia coli [6] = assay: Ratio of MIC for Escherichia coli K12 at pH 5.5 to MIC for Escherichia coli K12 at pH 7.0
Staphylococcus aureus [7] = assay: Ratio of MIC for methicillin-resistant Staphylococcus aureus JE2 at pH 5.5 to MIC for methicillin-resistant Staphylococcus aureus JE2 at pH 7.0
[8] = Self assembly property of the compound assessed as zeta potential at 250 ug/mL at pH 7 measured after 2 hrs; format: physicochemical; details: pH 7, 2 h, dose 250 µg/ml
Summary of the method: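 Peptide self-assembled at 1 mg/mL, pH 7, annealed 2 h at 80 °C, and aged overnight. Diluted to 250 µg/mL in water; zeta potential measured at 25 °C.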

[9] = (§3) Cytotoxicity against human HT-29 cells assessed as inhibition of cell growth incubated for 24 hrs at pH 7.4 by MTT assay; format: toxicity, cell-based; details: HT-29 cells, pH 7.4
Summary of the method: (§4)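 HT-29 cells in McCoy's 5a with 10% FBS were seeded at 15,000 cells/well and grown 24 h at 37 °C, 10% CO2. Medium then changed to pH 7.4 or pH 6.5 (20 mM MOPS, acidified with HCl). Peptide added in 2-fold dilutions, 7.8–500 µg/mL, for 24 h. Wells washed and given fresh pH 7.4 medium. MTT (12 mM, 10 µL) added for 4 h, then SDS-HCl for 4 h; A570 read.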

Staphylococcus aureus [10] = assay: Antibacterial activity against methicillin-resistant Staphylococcus aureus JE2 incubated for 20 to 24 hrs by broth microdilution method; format: functional; details: time 20-24 hrs; summary of the method: as §2
[11] = (§5) Cytotoxicity against human HT-29 cells assessed as inhibition of cell growth incubated for 24 hrs at pH 6.5 by MTT assay; format: toxicity, cell-based; details: HT-29 cells, pH 6.5; summary of the method: as §4
HT-29 [12] = assay: as §3; format: toxicity, cell-based; details: ht-29, pH 7.4, 24 h, time 24 hrs; summary of the method: as §4
HT-29 [13] = assay: as §5; format: toxicity, cell-based; details: ht-29, pH 6.5, 24 h, time 24 hrs; summary of the method: as §4

| Compound | MIC (Acinetobacter baumannii) [µg/mL] | MIC (Escherichia coli [1]) [µg/mL] | Activity (Staphylococcus aureus [2]) | Activity [3] | MIC (Staphylococcus aureus [4]) [µg/mL] | Retention_time [5] [min] | Ratio (Escherichia coli [6]) | Ratio (Staphylococcus aureus [7]) | Activity [8] [mV] | IC50 at 24 h [9] [µg/mL] | MIC (Staphylococcus aureus [10]) [µg/mL] | IC50 at 24 h [11] [µg/mL] | Activity (HT-29 [12]) | Activity (HT-29 [13]) |
| --- | --- | --- | --- | --- | --- | --- | --- | --- | --- | --- | --- | --- | --- | --- |
| CNC(C)[C@@H]1CC[C@@H](N)[C@@H](O[C@H]2[C@H](O)[C@@H](O[C@H]3OC[C@](C)(O)[C@H](NC)[C@H]3O)[C@H](N)C[C@@H]2N)O1 (some centres not stated) | 1 (≈ 2.09 µM) | 1 (≈ 2.09 µM) | Active | – | – | – | – | – | – | – | – | – | – | – |
| CO[C@H]1/C=C/O[C@@]2(C)Oc3c(C)c(O)c4c(O)c(c(/C=N/N5CCN(C)CC5)c(O)c4c3C2=O)NC(=O)/C(C)=C\C=C\[C@H](C)[C@H](O)[C@@H](C)[C@@H](O)[C@@H](C)[C@H](OC(C)=O)[C@@H]1C [RIFAMPIN] | 8 (≈ 9.72 µM) | 8 (≈ 9.72 µM) | – | – | – | – | – | – | – | – | – | – | – | – |
| CCCCCCCCCCCCCCCCCCN[C@@H](CCCNC(=N)N)C(=O)N[C@@H](CCCNC(=N)N)C(=O)NC(CN)C(=O)NC(CN)C(=O)NC(CN)C(=O)O (some centres not stated) (H-[X5]R[ξDap][ξDap][ξDap]-OH) | 32 (≈ 38 µM) | 32 (≈ 38 µM) | – | Active | 16 (≈ 19 µM) | 14.6 | > 1 | > 1 | 30.1 | 117 (≈ 139 µM) | 32 (≈ 38 µM) | 81.7 (≈ 97.1 µM) | – | – |
| CCCCCCCCCCCCCCCCCCN[C@@H](C)C(=O)N[C@@H](C)C(=O)NC(CN)C(=O)NC(CN)C(=O)NC(CN)C(=O)O (some centres not stated) | 64 (≈ 95.4 µM) | 32 (≈ 47.7 µM) | – | Active | 64 (≈ 95.4 µM) | 15.9 | > 1 | > 1 | 10.3 | – | 32 (≈ 47.7 µM) | – | Non-Toxic | Non-Toxic |

— ChEMBL document CHEMBL5365541, “Designing peptide amphiphiles as novel antibacterials and antibiotic adjuvants against gram-negative bacteria” (Bioorg Med Chem, 2023)
